Bioassay records from PubChem.
Cardio protect: protects H9c2 cardiomyocytes from peroxide injury. protection from H2O2 cell death, % at 20 µM. H2O2 injury protection, ATPLite, 2 h. AID 588492. actives 0.63% (n = 360,000);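 active = compounds giving at least 50% protection of heart cells from peroxide-induced death in the single-dose screen, raw or plate-pattern-corrected value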
PKA-R2B activ: activates the human PKA-R2B holoenzyme complex; PKA-R2B holoenzyme dissociation, Cy5-IP20 fluorescence polarization; R2B truncated from residue 108, S112A mutant; 0% DMSO only, 100% 113 µM cGMP; actives 0.079% (n = 340,000); activation, % at 11.4 µM; P22694+P31323;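 active = activation above a cutoff set at the mean over all compounds plus 3 SD, cut at about 18% in these data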;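 note: higher means more holoenzyme dissociation and a rise in polarization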
TbMetRS inhib: Trypanosoma brucei MetRS inhibition. purified T. brucei MetRS, ATP depletion, Kinase-Glo luminescence. inhibition, % at 11.9 µM. actives 0.4% (n = 360,000);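 active = inhibition above a per-plate cutoff of the control wells' mean inhibition plus 3 SD, cut at about 5.5% in these data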
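Material – parasite MetRS enzyme · Medium – HEPES-MgCl2-KCl buffer plus DTT, spermine, BSA, pyrophosphatase · Reagent – ATP, methionine and E. coli bulk tRNA substrates · Times – 15 min enzyme-compound preincubation, 2 h reaction, 10 min detection, 25 °C · Measured by – luminescence of leftover ATP · Evaluation – percent inhibition relative to median high and low control wells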
Rin1-Abl PPI inh: inhibitors of human Rin1-Abl protein interaction; TR-FRET Rin1/Abl binding, biochemical; inhibition, % at 7.35 µM; actives 0.4% (n = 360,000); in the data active = inhibition above about 5%, passing the limit was not always enough
Target sequence (P00519 whole entry, looked up): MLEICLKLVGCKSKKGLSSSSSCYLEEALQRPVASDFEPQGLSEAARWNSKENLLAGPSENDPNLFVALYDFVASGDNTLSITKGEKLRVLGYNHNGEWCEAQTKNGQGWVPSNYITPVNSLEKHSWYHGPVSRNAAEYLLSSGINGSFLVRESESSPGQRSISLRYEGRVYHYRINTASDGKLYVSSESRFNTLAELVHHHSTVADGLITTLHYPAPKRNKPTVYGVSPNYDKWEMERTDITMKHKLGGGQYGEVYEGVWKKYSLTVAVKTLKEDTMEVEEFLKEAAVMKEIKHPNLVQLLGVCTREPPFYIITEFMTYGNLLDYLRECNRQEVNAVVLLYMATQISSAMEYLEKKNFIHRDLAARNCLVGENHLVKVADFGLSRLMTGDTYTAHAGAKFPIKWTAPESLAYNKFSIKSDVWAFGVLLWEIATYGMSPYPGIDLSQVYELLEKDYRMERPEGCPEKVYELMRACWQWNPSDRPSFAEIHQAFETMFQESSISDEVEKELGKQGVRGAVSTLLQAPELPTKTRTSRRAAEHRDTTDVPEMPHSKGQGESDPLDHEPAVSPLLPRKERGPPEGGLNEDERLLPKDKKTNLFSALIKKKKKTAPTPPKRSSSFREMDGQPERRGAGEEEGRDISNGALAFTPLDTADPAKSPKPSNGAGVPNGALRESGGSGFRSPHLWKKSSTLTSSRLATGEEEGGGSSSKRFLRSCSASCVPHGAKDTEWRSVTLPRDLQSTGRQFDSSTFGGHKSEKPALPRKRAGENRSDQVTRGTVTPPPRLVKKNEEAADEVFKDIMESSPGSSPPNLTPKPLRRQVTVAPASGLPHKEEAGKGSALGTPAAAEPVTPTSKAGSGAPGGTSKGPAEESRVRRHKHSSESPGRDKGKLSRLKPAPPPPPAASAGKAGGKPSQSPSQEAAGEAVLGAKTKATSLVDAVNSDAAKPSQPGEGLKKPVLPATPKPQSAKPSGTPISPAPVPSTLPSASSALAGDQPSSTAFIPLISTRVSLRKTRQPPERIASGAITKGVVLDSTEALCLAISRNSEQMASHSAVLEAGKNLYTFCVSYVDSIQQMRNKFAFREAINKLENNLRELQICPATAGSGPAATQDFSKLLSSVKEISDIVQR
Target sequence (Q13671 whole entry, looked up): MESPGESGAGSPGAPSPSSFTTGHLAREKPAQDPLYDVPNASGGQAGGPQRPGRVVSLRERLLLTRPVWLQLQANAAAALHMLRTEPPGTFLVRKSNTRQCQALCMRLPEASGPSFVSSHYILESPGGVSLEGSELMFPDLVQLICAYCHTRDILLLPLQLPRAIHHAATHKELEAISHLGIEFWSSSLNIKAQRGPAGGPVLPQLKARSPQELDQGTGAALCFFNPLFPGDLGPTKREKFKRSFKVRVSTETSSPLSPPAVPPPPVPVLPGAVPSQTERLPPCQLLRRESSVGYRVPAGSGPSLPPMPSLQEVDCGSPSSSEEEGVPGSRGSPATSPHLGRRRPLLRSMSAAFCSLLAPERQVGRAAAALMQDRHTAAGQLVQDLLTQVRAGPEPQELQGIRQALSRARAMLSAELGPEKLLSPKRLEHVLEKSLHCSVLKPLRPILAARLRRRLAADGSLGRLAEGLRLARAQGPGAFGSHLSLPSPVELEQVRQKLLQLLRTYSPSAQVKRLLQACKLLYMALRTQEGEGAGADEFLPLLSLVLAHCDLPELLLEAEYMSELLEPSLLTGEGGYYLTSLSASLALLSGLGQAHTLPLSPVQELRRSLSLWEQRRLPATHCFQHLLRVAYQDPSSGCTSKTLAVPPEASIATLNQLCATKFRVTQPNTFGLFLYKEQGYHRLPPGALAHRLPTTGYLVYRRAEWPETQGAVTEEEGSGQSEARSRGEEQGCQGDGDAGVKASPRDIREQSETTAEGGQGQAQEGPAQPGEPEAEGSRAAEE
PKA-R1A activ: PKA-R1A complex activation; AID 504707; actives 0.083% (n = 340,000); P00514+P68181; PKA-R1A dissociation, Cy5-IP20 fluorescence polarization; scaled: DMSO 0%, 113 µM cGMP 100%; activation, % at 11.4 µM;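 active = percent activation above the mean of all tested compounds plus 3 SD, cut at about 19% in these data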;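 note: higher means more PKAc released from R1A so a rise in polarization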
Of the large screens only hits and unclear results are named; the others gave an inactive call. A selection: hits, their analogues and other compounds. The true share with any hit is near 1.5%.

COc1cccc(/C=N/Nc2ncnc3scc(-c4ccccc4)c23)c1O	Cardio protect 70
Cc1cc([N+](=O)[O-])nn1CC(=O)N/N=C/c1ccccc1O	Cardio protect 58
O=c1cc(-c2ccncc2)oc2c1ccc1ccccc12	Cardio protect 66
COCCn1c(=O)c2c(nc3n2CC(C)CN3Cc2ccccc2)n(C)c1=O (stereo unspecified)	none
O=C(CSc1nc2ccccc2c(=O)[nH]1)c1ccc(O)c(O)c1	Cardio protect 58
CC1(c2ccccc2)NC(=O)N(CC(=O)Nc2cccc(/C=C/c3ccccn3)c2)C1=O (stereo unspecified)	Cardio protect 68
c1ccc2c(c1)CCCN2c1nc2ccccc2n2cnnc12	Cardio protect 54
COc1ccc(N=c2oc3c(OC)cccc3cc2C(=O)NCc2ccco2)cc1OC	Cardio protect 52
Cc1nc(CCNS(=O)(=O)c2cccnc2)cs1	none
CC1CCCC(NC(=S)Nc2cccc(S(=O)(=O)N(C)C)c2)C1C (stereo unspecified)	none
COc1cccc(-c2cnc3c(NC(C)=O)cc(-c4ccc(OC)c(OC)c4)cn23)c1	none (no result: PKA-R2B activ, PKA-R1A activ)
O=[N+]([O-])c1cc(CN2CCCC2)c2cccnc2c1O	Rin1-Abl PPI inh 52
Cc1cc(=O)[nH]c(SCC(=O)c2ccc(O)c(O)c2)n1	none
c1ccc(-c2cccc(-c3ccccn3)n2)nc1	Cardio protect 65
CCN(Cc1cc(=O)[nH]c2ccccc12)C(=O)c1ccc(C)cc1	none
O=C1NC(c2ccc(Cl)c([N+](=O)[O-])c2)Nc2ccccc21 (stereo unspecified)	Cardio protect 55
CN(C)c1ccc(C(=O)Nc2nnc(-c3ccc(Cl)cc3)o2)cc1	Cardio protect 53.1
CC1CCN(CCCOc2ccc(Br)cc2Cl)CC1	none
Cc1ccc(C)c(C(=O)Nc2nc3ccccc3[nH]2)c1	none
Cc1ccccc1N(C(=O)CNC(=O)c1ccco1)C(C(=O)NC1CCCC1)c1ccncc1 (stereo unspecified)	none
O=C(COC(=O)Cc1n[nH]c(=O)c2ccccc12)Nc1ccc(Cl)cc1F	Cardio protect 56
CC1=C(C(=O)Nc2cccc(C(=O)NCc3ccccc3C)c2)SCCO1	none
COc1ccc(OC)c(NC(=O)c2ccccc2OC(C)=O)c1	none
CCN1CCCC1Cn1cnc2c([nH]c3ccc(C)cc32)c1=O (stereo unspecified)	none
CC(C)(C)OC(=O)N1CCC[C@H]1C(=O)N/N=C/c1cccc2nccnc12	none (no result: PKA-R2B activ, PKA-R1A activ)
CCOC(=O)N1CCN(C(=O)CCCn2c(=O)[nH]c3ccccc3c2=O)CC1	none
O=C(COc1nsnc1N1CCOCC1)N/N=C/c1ccccc1O	Cardio protect 73
Cc1ccccc1NC(=O)CSc1nc(N)c(C#N)c(-c2cccs2)c1C#N	TbMetRS inhib 8.1
CCN(CC(=O)NC(C)C)Cc1nc2sc3c(c2c(=O)[nH]1)CCC3	Cardio protect 64
COc1ccc(NC(=O)c2cc3c(-c4ccc(OC)c(OC)c4)nn(C)c3s2)cc1OC	Cardio protect 62
COc1cccc(C(=O)Nc2nnc(-c3ccc(F)cc3)o2)c1	none
Cc1ccc(-c2cc(C(=O)Nc3ccc(S(=O)(=O)Nc4ncccn4)cc3)[nH]n2)c(O)c1C	none
Cc1ccc(N(C(=O)c2snc(C(N)=O)c2N)C(C(=O)NCc2ccccc2)c2ccncc2)c(C)c1 (stereo unspecified)	none
CCOc1ccc(N2C(=O)CC(SCc3nc4ccccc4[nH]3)C2=O)cc1 (stereo unspecified)	none
FC(F)(F)c1nnc2ccc(N3CCCC3)nn12	Cardio protect 52
O=C(N/N=C/c1ccccc1)c1ccc(CN2C(=O)c3cccc4cccc2c34)cc1	none
CSc1ccc(CN2CCC(C(=O)NCc3ccc(C)cc3)CC2)cc1	none
COC(=O)c1[nH]c2ccccc2c1NC(=O)CNC1CCCCC1	Cardio protect 86
O=C(C/C=N\OCc1ccc(Cl)cc1Cl)Nc1ccccc1	none
COC(=O)c1cccc(C(=O)N2CCCC(Nc3ccc(C)c(C)c3)C2)c1 (stereo unspecified)	none
CCCN(Cc1nnc(-c2ccccc2Cl)o1)C(=O)c1cc([N+](=O)[O-])cc([N+](=O)[O-])c1	none
O=C1CCCN1CCCn1cnc2c([nH]c3ccc(F)cc32)c1=O	none
COc1ccc(-c2csc(C(C#N)=C(O)CSc3nccn3C)n2)cc1OC	Cardio protect 56.8
C=CC[C@@H](CC(=O)N[C@H](CO)Cc1ccccc1)C(=O)N[C@@H](COC(=O)[C@@H](CC=C)CC(=O)OC(C)(C)C)Cc1ccccc1	Cardio protect 63
CCN(CCn1cccn1)C(=O)CCc1nnc(C2(c3ccc(Cl)cc3)CCC2)o1	none
O=C(CC(=O)N/N=C/c1ccccc1O)NCc1cccnc1	Cardio protect 63
CCCNC(=O)c1ccc2c(=O)c(O)c(-c3ccc(C)cc3)[nH]c2c1	Cardio protect 54
C=C[C@@]1(C)CC(=O)[C@]2(O)[C@@]3(C)[C@@H](O)CCC(C)(C)[C@@H]3[C@H](OC(C)=O)[C@H](O)[C@@]2(C)O1	none
Nc1ccc(NC(=O)NC2CCCCC2)cc1[N+](=O)[O-]	none
C#CCOC(=O)CCC(=O)NCCc1ccccc1	none
CCOC(=O)N1CCc2c(sc(NC(=O)CN3CCOCC3)c2C(=O)Nc2ccccc2)C1	Cardio protect 50
O=C(CNC(=O)c1nc[nH]c1C(=O)N1CCc2ccccc2C1)OCc1ccccc1	Cardio protect 105
CCN(CC)S(=O)(=O)c1ccc(N/N=C/c2ccc(O)cc2O)nc1	Cardio protect 78
C#CCNC(=O)C1=C[C@H](c2csc3ccccc23)[C@@H](CCCO)[C@H](OCC)O1	none
Cc1c(C(=O)Nc2nc(-c3ccccn3)cs2)oc2ccccc12	Cardio protect 54
CC(OC(=O)Cc1n[nH]c(=O)c2ccccc12)C(=O)Nc1ccc(Cl)cn1 (stereo unspecified)	Cardio protect 58
CCOc1cc(NC(=O)C2CC2)c(OCC)cc1NC(=O)c1ccccn1	Cardio protect 53
Cc1ccc(C(=O)N2CCN(c3ccccc3F)CC2)cc1S(=O)(=O)N1CCOCC1	none
CCOc1ccccc1C(=O)N/N=C/c1cccc2cccnc12	Cardio protect 86.2
O=C(NN1CCOCC1)c1ccccc1	none
NC(=O)c1cccc(-c2coc3c(C(=O)NCCc4ccccc4)cccc23)c1	Cardio protect 60 (no result: PKA-R2B activ, PKA-R1A activ)
Cc1cc(Br)cc(C=Nc2ccc(N3CCOCC3)cc2)c1O	Cardio protect 84
COC(=O)[C@H]1C[C@@]2(O)CN(S(=O)(=O)c3ccc(C)cc3)C[C@@]2(OC(=O)NCc2ccccc2)C[C@H]1C(=O)OC	none
c1ccc2c(c1)nc(N1CCOCC1)c1nncn12	none
COc1ccc(C(=O)COc2ccccc2C(N)=O)cc1	Cardio protect 69
c1ccc(-c2nn3c(-c4ccco4)nnc3s2)nc1	Cardio protect 81
COc1ccc2c(c1)C(=O)[C@@H](O)[C@H](c1ccc(OC)c(Br)c1)O2	Cardio protect 51.6
C[C@@H](C(=O)N1CCN(c2ccccc2)CC1)N1C(=O)C2CC=CCC2C1=O (stereo partly specified)	none
